Data reported in ChEMBL document CHEMBL2417545, “6-methoxy-7-benzofuranoxy and 6-methoxy-7-indolyloxy analogues of 2-[2-(2,6-Dimethoxyphenoxy)ethyl]aminomethyl-1,4-benzodioxane (WB4101):1 discovery of a potent and selective α1D-adrenoceptor antagonist” (J Med Chem, 2013).

Key:
[1] = biological target: T1, Alpha-1B adrenergic receptor (Homo sapiens, UniProt P35368); test: Displacement of [3H]prazosin from human alpha-1B adrenoreceptor expressed in CHO cells after 30 mins; assay type: cell-based
T1 sequence (P35368 whole entry): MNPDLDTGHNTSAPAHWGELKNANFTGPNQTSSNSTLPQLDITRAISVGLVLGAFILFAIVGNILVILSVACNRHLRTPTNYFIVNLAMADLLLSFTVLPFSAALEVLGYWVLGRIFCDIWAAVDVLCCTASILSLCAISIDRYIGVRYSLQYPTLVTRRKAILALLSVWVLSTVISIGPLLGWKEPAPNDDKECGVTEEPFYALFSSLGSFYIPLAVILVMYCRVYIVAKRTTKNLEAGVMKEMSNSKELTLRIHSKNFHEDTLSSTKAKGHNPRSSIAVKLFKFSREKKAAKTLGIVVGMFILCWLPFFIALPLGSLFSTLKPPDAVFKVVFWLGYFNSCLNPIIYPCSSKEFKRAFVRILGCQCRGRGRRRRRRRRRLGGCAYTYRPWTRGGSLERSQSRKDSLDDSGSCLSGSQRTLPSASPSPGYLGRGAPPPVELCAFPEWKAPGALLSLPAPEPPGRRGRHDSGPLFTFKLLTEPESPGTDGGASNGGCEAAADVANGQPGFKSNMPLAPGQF
Outline: (§1)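 Membranes from CHO cells expressing each α₁-AR subtype, incubated 30 min at 25 °C in 50 mM Tris HCl pH 7.7 with 10 μM pargyline and 0.1% ascorbic acid, plus 0.5 nM [³H]prazosin and varying test compound concentrations. Nonspecific binding was defined with 1 μM prazosin.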

[2] = biological target: T2, Alpha-1A adrenergic receptor (Rattus norvegicus, UniProt P43140); test: Antagonist activity at alpha-1A adrenoreceptor in Sprague-Dawley rat prostatic vas deferens assessed as inhibition of noradrenaline-induced tissue contraction after 30 mins by Schild plot analysis; conditions: read-out: pA2 (converted)
T2 sequence (P43140 whole entry): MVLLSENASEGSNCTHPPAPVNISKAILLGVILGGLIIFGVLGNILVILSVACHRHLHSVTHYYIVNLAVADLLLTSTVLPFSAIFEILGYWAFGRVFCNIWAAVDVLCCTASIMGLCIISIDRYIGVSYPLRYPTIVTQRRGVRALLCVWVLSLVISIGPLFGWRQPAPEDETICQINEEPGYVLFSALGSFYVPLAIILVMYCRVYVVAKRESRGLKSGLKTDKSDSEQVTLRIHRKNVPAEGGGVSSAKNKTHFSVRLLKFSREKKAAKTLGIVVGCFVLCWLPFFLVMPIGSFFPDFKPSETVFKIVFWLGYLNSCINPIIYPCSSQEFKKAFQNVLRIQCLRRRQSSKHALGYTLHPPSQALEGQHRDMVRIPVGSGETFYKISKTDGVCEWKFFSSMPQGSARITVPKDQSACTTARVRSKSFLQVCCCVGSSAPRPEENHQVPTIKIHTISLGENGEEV
Outline: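 Cumulative isotonic (−)-noradrenaline curves were run at 30 min intervals, the first discarded and the second taken as control, then a third after 30 min with antagonist. pA₂ from Schild plot, at least three antagonist concentrations, each tested 3−5 times.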

[3] = biological target: T3, Alpha-1D adrenergic receptor (Homo sapiens, UniProt P25100); test: Displacement of [3H]prazosin from human alpha-1D adrenoreceptor expressed in CHO cells after 30 mins; assay type: cell-based; outline: as §1
T3 sequence (P25100 whole entry): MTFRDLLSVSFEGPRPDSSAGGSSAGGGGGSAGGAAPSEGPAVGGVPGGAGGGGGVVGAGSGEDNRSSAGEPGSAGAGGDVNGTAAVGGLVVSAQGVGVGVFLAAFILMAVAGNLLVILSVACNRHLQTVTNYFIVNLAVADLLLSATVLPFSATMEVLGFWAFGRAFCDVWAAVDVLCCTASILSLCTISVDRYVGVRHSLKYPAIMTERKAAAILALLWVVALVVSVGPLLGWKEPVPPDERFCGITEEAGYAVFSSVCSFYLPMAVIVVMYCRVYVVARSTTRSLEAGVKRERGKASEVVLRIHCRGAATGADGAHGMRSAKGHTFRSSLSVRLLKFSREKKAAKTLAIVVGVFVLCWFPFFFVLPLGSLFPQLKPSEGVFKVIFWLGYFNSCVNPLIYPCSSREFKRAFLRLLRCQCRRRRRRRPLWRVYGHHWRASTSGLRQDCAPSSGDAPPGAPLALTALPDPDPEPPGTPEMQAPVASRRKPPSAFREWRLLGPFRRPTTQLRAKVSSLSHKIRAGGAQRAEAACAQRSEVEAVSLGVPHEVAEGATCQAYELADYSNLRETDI

[4] = biological target: T4, Alpha-1B adrenergic receptor (Rattus norvegicus, UniProt P15823); test: Antagonist activity at alpha-1B adrenoreceptor in Sprague-Dawley rat spleen assessed as inhibition of phenylephrine-induced tissue contraction after 30 mins by Schild plot analysis; conditions: read-out: pA2 (converted)
T4 sequence (P15823 whole entry): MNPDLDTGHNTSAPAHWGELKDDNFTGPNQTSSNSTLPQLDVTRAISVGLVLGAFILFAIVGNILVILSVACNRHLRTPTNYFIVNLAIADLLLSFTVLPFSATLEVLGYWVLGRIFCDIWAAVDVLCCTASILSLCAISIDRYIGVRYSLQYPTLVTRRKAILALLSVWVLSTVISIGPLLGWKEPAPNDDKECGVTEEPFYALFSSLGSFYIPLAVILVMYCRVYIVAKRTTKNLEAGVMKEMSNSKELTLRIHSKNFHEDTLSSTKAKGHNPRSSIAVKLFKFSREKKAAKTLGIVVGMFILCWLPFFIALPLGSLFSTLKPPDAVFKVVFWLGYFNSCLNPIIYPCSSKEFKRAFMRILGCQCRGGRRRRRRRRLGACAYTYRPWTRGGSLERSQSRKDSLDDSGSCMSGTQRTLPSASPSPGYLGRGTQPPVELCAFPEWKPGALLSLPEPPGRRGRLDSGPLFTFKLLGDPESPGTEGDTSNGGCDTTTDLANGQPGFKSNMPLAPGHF
Outline: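 Spleen from 250−300 g rats in gassed physiological salt solution with desipramine 0.01 μM and propranolol 1 μM. Isometric cumulative phenylephrine curves were run at 30 min intervals, the first discarded and the second taken as control, then a new curve after 30 min antagonist equilibration. pA₂ from Schild plot, at least three antagonist concentrations, each tested 3−5 times.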

SMILES	Ki [1] [nM]	Kb [2] [nM]	Ki [3] [nM]	Kb [4] [nM]
COc1ccc2ccoc2c1OCCNC[C@H]1COc2ccccc2O1.Cl	28.8	5.5	1.91	2.09
COc1ccc2cc[nH]c2c1OCCNC[C@H]1COc2ccccc2O1	490	4.9	631	17
COc1ccc2c(c1OCCNC[C@H]1COc3ccccc3O1)OCC2.Cl	21.9	33.9	2.24	3.24
COc1ccc2c(c1OCCNC[C@H]1COc3ccccc3O1)NCC2.Cl.Cl	35.5	9.33	12.9	0.832
